Reference: article PMC5481492 (Chemico-biological interactions, 2016)
Like-named read-outs stand apart in the source and are kept apart here. Each block holds one compound with its values, some of them ahead of it.

Assays:
[1] = molecular target: T1, horse liver ADH1E S48T/F93A (Equus caballus, UniProt P00327, F94A/S49T); assay: Steady-state kinetics, S48T/F93A enzyme; assay type: biochemical; conditions: for Increase of the R/S ratio (inversion of enantioselectivity) as compared to wild-type enzyme: S48T/F93A relative to wild-type; for Ratio of V/Km for (R)- to (S)-enantiomers: enantioselectivity; for Michaelis constant for coenzyme (Ka NAD+, Kq NADH) / Ki / Turnover number (V1/Et ethanol oxidation, V2/Et acetaldehyde reduction): pH 8.0, 25 °C; for Michaelis constant for coenzyme (Ka NAD+, Kq NADH): both substrates varied; for Ki: read-out: Inhibition constant for coenzyme (Kia NAD+, Kiq NADH)
T1 sequence (P00327 whole entry S49T/F94A): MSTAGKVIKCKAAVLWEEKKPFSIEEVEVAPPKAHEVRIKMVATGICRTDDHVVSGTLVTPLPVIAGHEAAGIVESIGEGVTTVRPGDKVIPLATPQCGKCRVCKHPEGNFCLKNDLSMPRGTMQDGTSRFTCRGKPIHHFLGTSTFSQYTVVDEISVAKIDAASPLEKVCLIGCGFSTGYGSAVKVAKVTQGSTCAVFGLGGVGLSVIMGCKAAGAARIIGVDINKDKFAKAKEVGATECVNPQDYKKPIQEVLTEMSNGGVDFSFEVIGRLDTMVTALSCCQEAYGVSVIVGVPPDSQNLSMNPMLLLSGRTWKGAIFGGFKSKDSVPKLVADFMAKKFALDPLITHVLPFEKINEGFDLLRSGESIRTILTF

[2] = molecular target: T1, horse liver ADH1E S48T/F93A; assay: Transient; assay type: biochemical; conditions: pH 8.0, 25 °C; 2 mM NAD+ (oxidation) or stoichiometric NADH (reduction)
Procedure, shortened: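 Stopped-flow (three-syringe, 2.5 ms dead time) at 25 °C in 33 mM sodium phosphate, 0.25 mM EDTA, pH 8.0. Enzyme at 6–15 μN (active sites) was mixed with 2 mM NAD⁺ and varied alcohol (oxidation), or with NADH equal to the enzyme concentration and varied carbonyl compound (reduction). A328 bursts (Δε 5500 M⁻¹cm⁻¹) were fitted as first-order; rate constants were analysed against substrate concentration.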

[3] = molecular target: T2, horse liver ADH1E (EqADH1E), wild-type (Equus caballus, UniProt P00327); conditions: value in parentheses; cited from earlier work
T2 sequence (P00327 whole entry): as the sequence (P00327 whole entry S49T/F94A) above, with T49S, A94F counted along it

[4] = molecular target: T2, horse liver ADH1E (EqADH1E), wild-type; conditions: pH 8.5, 25 °C, cited from earlier work
[5] = molecular target: T1, horse liver ADH1E S48T/F93A; assay: Inhibition of ethanol oxidation, S48T/F93A enzyme; assay type: biochemical
[6] = molecular target: T2, horse liver ADH1E (EqADH1E), wild-type; conditions: cited from earlier work
horse liver ADH1E F93A [7] = molecular target: T3, horse liver ADH1E F93A (Equus caballus, UniProt P00327, F94A); conditions: cited from earlier work; for Substrate deuterium isotope effect on k max: value in brackets
T3 sequence (P00327 whole entry F94A): as the sequence (P00327 whole entry S49T/F94A) above, with T49S counted along it

[8] = molecular target: T2, horse liver ADH1E (EqADH1E), wild-type; assay: Steady-state kinetics, wild-type enzyme; assay type: biochemical; conditions: enantioselectivity
horse liver ADH1E S48T [9] = molecular target: T4, horse liver ADH1E S48T (Equus caballus, UniProt P00327, S49T); assay: Steady-state kinetics, S48T enzyme; assay type: biochemical; conditions: for Ratio of V/Km for (R)- to (S)-enantiomers: enantioselectivity; for Michaelis constant for coenzyme (Ka NAD+, Kq NADH) / Ki / Turnover number (V1/Et ethanol oxidation, V2/Et acetaldehyde reduction): pH 8.0, 25 °C; for Michaelis constant for coenzyme (Ka NAD+, Kq NADH): both substrates varied; for Ki: read-out: Inhibition constant for coenzyme (Kia NAD+, Kiq NADH)
T4 sequence (P00327 whole entry S49T): as the sequence (P00327 whole entry S49T/F94A) above, with A94F counted along it

horse liver ADH1E F93A [10] = molecular target: T3, horse liver ADH1E F93A; assay: Steady-state kinetics, F93A enzyme; assay type: biochemical; conditions: for Ratio of V/Km for (R)- to (S)-enantiomers: enantioselectivity; for Michaelis constant for coenzyme (Ka NAD+, Kq NADH): both substrates varied; for Ki: read-out: Inhibition constant for coenzyme (Kia NAD+, Kiq NADH)
horse liver ADH1E S48T [11] = molecular target: T4, horse liver ADH1E S48T; assay: Inhibition of ethanol oxidation, S48T enzyme; assay type: biochemical
horse liver ADH1E F93A [12] = molecular target: T3, horse liver ADH1E F93A; assay: Inhibition of ethanol oxidation, F93A enzyme; assay type: biochemical
horse liver ADH1E F93A [13] = molecular target: T3, horse liver ADH1E F93A; assay: Transient; assay type: biochemical; conditions: for K m (transient reaction) / k max (transient oxidation): pH 8.0, 25 °C, 2 mM NAD+
horse liver ADH1E S48A = horse liver ADH1E S48A (Equus caballus, UniProt P00327, S49A); assay: Steady-state kinetics, S48A enzyme; assay type: biochemical; conditions: pH 8.0, 25 °C; for Michaelis constant for coenzyme (Ka NAD+, Kq NADH): both substrates varied; for Ki: read-out: Inhibition constant for coenzyme (Kia NAD+, Kiq NADH)
Sequence of horse liver ADH1E S48A (P00327 whole entry S49A): as the sequence (P00327 whole entry S49T/F94A) above, with T49A, A94F counted along it

[14] = molecular target: T2, horse liver ADH1E (EqADH1E), wild-type; conditions: pH 8.0, 25 °C; cited from earlier work
[15] = competitive against ethanol, pH 8.0, 25 °C

Structure (SMILES): CCC(C)=O [2-Butanone, 2-butanone]
Km ([1]; ketone reduction, 0.1 mM NADH): 12.7 ± 0.9 mM
V2/Et ([1]; ketone reduction, 0.1 mM NADH): 0.081 ± 0.002 s⁻¹
K m (transient reaction) [2]: 29 mM
k max (transient oxidation or reduction) [2]: 0.14 s⁻¹
k max (transient oxidation or reduction) [3]: 0.12 s⁻¹
Binding rate constant k−6 ([4]; (pro-R)-2-butanone pathway): 6.5 M⁻¹ s⁻¹
Dissociation rate constant k6 ([4]; (pro-R)-2-butanone pathway): 4.3 s⁻¹
Binding rate constant k−6 ([4]; (pro-S)-2-butanone pathway): 180 M⁻¹ s⁻¹
Dissociation rate constant k6 ([4]; (pro-S)-2-butanone pathway): 2.5 s⁻¹

Structure (SMILES): OCC(F)(F)C(F)(F)C(F)(F)F [heptafluorobutanol]
Ki [5, 15]: 53 µM
Ki [6]: 5.3 µM

Structure (SMILES): O=Cc1ccccc1 [Benzaldehyde, benzaldehyde]
K m (transient reaction) [2]: 0.26 mM
k max (transient oxidation or reduction) [2]: 0.67 s⁻¹
k max (transient oxidation or reduction) (horse liver ADH1E F93A [7]): 2.2 s⁻¹
Substrate deuterium isotope effect on k max (horse liver ADH1E F93A [7]): 3.4
K m (transient reaction) [3]: 0.49 mM
k max (transient oxidation or reduction) [3]: 320 s⁻¹

K m (transient reaction) [2]: 15 mM
k max (transient oxidation or reduction) [2]: 78 s⁻¹
Structure (SMILES): OCc1ccccc1 [Benzyl alcohol, benzyl alcohol]
k max (transient oxidation or reduction) (horse liver ADH1E F93A [7]): 3.3 s⁻¹
Substrate deuterium isotope effect on k max (horse liver ADH1E F93A [7]): 4.0
K m (transient reaction) [3]: 0.03 mM
k max (transient oxidation or reduction) [3]: 24 s⁻¹

Ratio of V/Km for (R)- to (S)-enantiomers [8]: 0.45
Ratio of V/Km for (R)- to (S)-enantiomers (horse liver ADH1E S48T [9]): 0.88
Ratio of V/Km for (R)- to (S)-enantiomers (horse liver ADH1E F93A [10]): 1.1
Increase of the R/S ratio (inversion of enantioselectivity) as compared to wild-type enzyme [1]: 10 fold
Ratio of V/Km for (R)- to (S)-enantiomers [1]: 4.3
Structure (SMILES): CCC(C)O (stereo not shown) [2-Butanol, 2-butanol]

Ki (horse liver ADH1E S48T [11]): 740 µM
Ki (horse liver ADH1E F93A [12]): 51 µM
Ki [5]: > 10000 µM
Structure (SMILES): OCc1c(F)c(F)c(F)c(F)c1F [pentafluorobenzyl alcohol, 2,3,4,5,6-pentafluorobenzyl alcohol]
Ki [6, 15]: 0.52 µM

Ki [5, 15]: 8.1 µM
Structure (SMILES): c1cn[nH]c1 [Pyrazole, pyrazole]
Type of inhibition [5]: competitive inhibitor against varied concentrations of ethanol
Ki [6]: 0.2 µM

K m (transient reaction) [2]: 4.9 mM
k max (transient oxidation or reduction) [2]: 16 s⁻¹
K m (transient reaction) (horse liver ADH1E F93A [13]): 1.3 mM
k max (transient oxidation) (horse liver ADH1E F93A [13]): 29 s⁻¹
Structure (SMILES): CC[C@H](C)O [(S)-2-Butanol, (S)-2-butanol]
k max (transient oxidation or reduction) [3]: 2.5 s⁻¹

Michaelis constant for coenzyme (Ka NAD+, Kq NADH) (horse liver ADH1E S48T [9]): 6.3 µM
Ki (horse liver ADH1E S48T [9]): 0.57 µM
Michaelis constant for coenzyme (Ka NAD+, Kq NADH) (horse liver ADH1E S48A): 44 µM
Ki (horse liver ADH1E S48A): 21 µM
Michaelis constant for coenzyme (Ka NAD+, Kq NADH) (horse liver ADH1E F93A [10]; pH 8.0, 25 °C): 1.9 µM
Ki (horse liver ADH1E F93A [10]; pH 8.0, 25 °C): 0.036 µM
Michaelis constant for coenzyme (Ka NAD+, Kq NADH) [1]: 5.0 µM
Ki [1]: 0.054 µM
Rate constant for binding of NADH (horse liver ADH1E F93A [13]; transient kinetics, stated in a paragraph on the F93A and S48T/F93A enzymes): 1e+07 M⁻¹ s⁻¹
Structure (SMILES): NC(=O)C1=CN([C@@H]2O[C@H](COP(=O)(O)OP(=O)(O)OC[C@H]3O[C@@H](n4cnc5c(N)ncnc54)[C@H](O)[C@@H]3O)[C@@H](O)[C@H]2O)C=CC1 [NADH]
Michaelis constant for coenzyme (Ka NAD+, Kq NADH) [14]: 5.8 µM

Structure (SMILES): CC=O [acetaldehyde]
Turnover number (V1/Et ethanol oxidation, V2/Et acetaldehyde reduction) (horse liver ADH1E S48T [9]): 20 s⁻¹
Turnover number (V1/Et ethanol oxidation, V2/Et acetaldehyde reduction) (horse liver ADH1E S48A): 0.29 s⁻¹
Turnover number (V1/Et ethanol oxidation, V2/Et acetaldehyde reduction) (horse liver ADH1E F93A [10]; pH 8.0, 25 °C): 20 s⁻¹
Turnover number (V1/Et ethanol oxidation, V2/Et acetaldehyde reduction) [1]: 35 s⁻¹
K m (transient reaction) [2]: 150 mM
k max (transient oxidation or reduction) [2]: 58 s⁻¹
Turnover number (V1/Et ethanol oxidation, V2/Et acetaldehyde reduction) [14]: 47 s⁻¹
K m (transient reaction) [3]: 2.1 mM
k max (transient oxidation or reduction) [3]: 390 s⁻¹

Ratio of V/Km for (R)- to (S)-enantiomers [8]: 0.067
Ratio of V/Km for (R)- to (S)-enantiomers (horse liver ADH1E F93A [10]): 0.34
Increase of the R/S ratio (inversion of enantioselectivity) as compared to wild-type enzyme [1]: 190 fold
Ratio of V/Km for (R)- to (S)-enantiomers [1]: 13.
Structure (SMILES): CC(O)c1ccccc1 (stereo not shown) [sec-Phenethyl alcohol, sec-phenethyl alcohol]

Ratio of V/Km for (R)- to (S)-enantiomers [8]: 0.0034
Ratio of V/Km for (R)- to (S)-enantiomers (horse liver ADH1E S48T [9]): 0.023
Ratio of V/Km for (R)- to (S)-enantiomers (horse liver ADH1E F93A [10]): 0.62
Increase of the R/S ratio (inversion of enantioselectivity) as compared to wild-type enzyme [1]: 590 fold
Ratio of V/Km for (R)- to (S)-enantiomers [1]: 2.0
Structure (SMILES): CCCCCCC(C)O (stereo not shown) [2-Octanol, 2-octanol]

Structure (SMILES): CCO [ethanol]
Turnover number (V1/Et ethanol oxidation, V2/Et acetaldehyde reduction) (horse liver ADH1E S48T [9]): 1.7 s⁻¹
Turnover number (V1/Et ethanol oxidation, V2/Et acetaldehyde reduction) (horse liver ADH1E S48A): 0.01 s⁻¹
Catalytic efficiency (V1/EtKb, V2/EtKp) (horse liver ADH1E F93A [10]; pH 8.0, 25 °C): 1.7 mM⁻¹ s⁻¹
Turnover number (V1/Et ethanol oxidation, V2/Et acetaldehyde reduction) (horse liver ADH1E F93A [10]; pH 8.0, 25 °C): 0.35 s⁻¹
Turnover number (V1/Et ethanol oxidation, V2/Et acetaldehyde reduction) [1]: 0.29 s⁻¹
K m (transient reaction) [2]: 38 mM
k max (transient oxidation or reduction) [2]: 72 s⁻¹
K m (transient reaction) (horse liver ADH1E F93A [13]): 26 mM
k max (transient oxidation) (horse liver ADH1E F93A [13]): 22 s⁻¹
Catalytic efficiency (V1/EtKb, V2/EtKp) [14]: 10 mM⁻¹ s⁻¹
Turnover number (V1/Et ethanol oxidation, V2/Et acetaldehyde reduction) [14]: 3.5 s⁻¹
K m (transient reaction) [3]: 4.1 mM
k max (transient oxidation or reduction) [3]: 180 s⁻¹

Michaelis constant for coenzyme (Ka NAD+, Kq NADH) (horse liver ADH1E S48T [9]): 11 µM
Ki (horse liver ADH1E S48T [9]): 15 µM
Michaelis constant for coenzyme (Ka NAD+, Kq NADH) (horse liver ADH1E S48A): 200 µM
Ki (horse liver ADH1E S48A): 110 µM
Michaelis constant for coenzyme (Ka NAD+, Kq NADH) (horse liver ADH1E F93A [10]; pH 8.0, 25 °C): 3.3 µM
Ki (horse liver ADH1E F93A [10]; pH 8.0, 25 °C): 44 µM
Michaelis constant for coenzyme (Ka NAD+, Kq NADH) [1]: 4.4 µM
Ki [1]: 33 µM
Structure (SMILES): NC(=O)c1ccc[n+]([C@@H]2O[C@H](COP(=O)([O-])OP(=O)(O)OC[C@H]3O[C@@H](n4cnc5c(N)ncnc54)[C@H](O)[C@@H]3O)[C@@H](O)[C@H]2O)c1 [NAD^+]
Michaelis constant for coenzyme (Ka NAD+, Kq NADH) [14]: 3.9 µM

Structure (SMILES): OCC(F)(F)F [trifluoroethanol, 2,2,2-trifluoroethanol]
Ki (horse liver ADH1E S48T [11]): 98 µM
Ki (horse liver ADH1E F93A [12]): 53 µM
Ki [5]: 600 µM
Type of inhibition [5]: uncompetitive inhibitor against varied concentrations of NAD^+
Ki [6, 15]: 8.4 µM

K m (transient reaction) [2]: 26 mM
k max (transient oxidation or reduction) [2]: 130 s⁻¹
K m (transient reaction) (horse liver ADH1E F93A [13]): 1.2 mM
k max (transient oxidation) (horse liver ADH1E F93A [13]): 44 s⁻¹
Structure (SMILES): CC[C@@H](C)O [(R)-2-Butanol, (R)-2-butanol]
k max (transient oxidation or reduction) [3]: 15 s⁻¹
